Only some compounds are listed: those with a hit (about 3.8% of all), similar ones and a draw of the others.
KCNK9 inh: human KCNK9 channel inhibition | hit rate 1.2% among 310,000 | HEK293 KCNK9, FluxOR thallium flux fluorescence; hits give low values | AID 488922 | B-score at 10 µM;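 active means ratio B-score over 3 SD below the library mean, with starting fluorescence within 5 SD of its mean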;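 further: negative B-score means less thallium flux so channel inhibition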
KCNQ1 pot: potentiates or activates the human KCNQ1 potassium channel. P51787. B-score at 10 µM. AID 2648. hit rate 0.35% among 310,000. CHO-K1 KCNQ1, thallium flux FluxOR fluorescence; hits give high values;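 active means fluorescence ratio B-score, a plate-corrected score, at least three library SD, with initial intensity B-score within 5 SD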
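Test system: CHO-K1 cells stably expressing KCNQ1 / Medium: assay buffer / Also added: depolarizing K+/Tl+ stimulus, K2SO4 and Tl2SO4 each 12.5 mM in 5x stock / Incubation: 90 min dye loading and 20 min compound exposure, both at room temperature / Signal: thallium influx via FluxOR fluorescence, kinetic imaging / Evaluation: B score of baseline-normalized fluorescence ratio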
hERG protect: compounds protecting human hERG from proarrhythmic drug block | CHO-hERG, FluxOR thallium flux, dofetilide IC70 present | activation (rescue from dofetilide block), less the hit threshold, % at 10 µM | hit rate 0.51% among 310,000 | Q12809 | AID 1511;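 active means activation above the mean of controls blocked by dofetilide plus 5 SD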;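 further: thallium influx through hERG after potassium depolarization seen as dye fluorescence rise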
KCNK3 inh: human KCNK3 channel inhibition, primary screen. CHO-KCNK3 thallium flux, FluxOR fluorescence; hits give low values. O14649. B-score at 10 µM. hit rate 0.84% among 340,000;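 active means B-score under library mean minus 4 SD, starting fluorescence ratio at most library mean plus 5 SD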;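 further: more negative B-score means stronger inhibition of thallium flux through KCNK3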
Target sequence (O14649 whole entry, looked up): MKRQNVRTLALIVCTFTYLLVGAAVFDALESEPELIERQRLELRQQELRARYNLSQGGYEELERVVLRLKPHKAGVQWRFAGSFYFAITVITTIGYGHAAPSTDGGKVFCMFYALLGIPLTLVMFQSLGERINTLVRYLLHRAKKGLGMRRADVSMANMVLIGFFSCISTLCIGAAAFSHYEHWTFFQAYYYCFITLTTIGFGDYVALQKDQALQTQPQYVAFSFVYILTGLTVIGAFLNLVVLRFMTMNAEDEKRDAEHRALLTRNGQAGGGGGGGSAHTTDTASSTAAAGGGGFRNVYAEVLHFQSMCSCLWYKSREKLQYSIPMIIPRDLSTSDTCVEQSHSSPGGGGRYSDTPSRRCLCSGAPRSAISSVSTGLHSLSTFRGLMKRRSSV
KCNQ1 block: human KCNQ1 channel inhibition; P51787; CHO-K1 KCNQ1, FluxOR thallium flux fluorescence; hits give high values; B-score at 10 µM; hit rate 1.3% among 310,000; AID 2642;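 active means compounds whose thallium flux B-score, printed positive for inhibition, exceeds three library SD while starting fluorescence stays within three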;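 further: channel opened by potassium depolarization with thallium stimulus after 20 min compound exposure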
Kir21 block: Kir2.1 (mouse) channel inhibition; P35561; AID 1672; hit rate 0.85% among 310,000; B-score at 10 µM; HEK293-Kir2.1, FluxOR thallium flux fluorescence; hits give low values;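 active means fluorescence ratio B-score at or below minus 3 SD of library scores, with starting-brightness B-score within 2 SD, cut at about -4.2 in these data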;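 further: channel flux triggered by added potassium and thallium sulfate stimulus; B-score of peak minus minimum fluorescence over baseline after thallium stimulus; more negative B-score means stronger Kir2.1 block with less thallium influx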
KCNK9 inh conf: confirmation of human KCNK9 potassium channel inhibitors | shares compounds with KCNK9 inh | AID 492992 | HEK293 KCNK9 cells, FluxOR thallium flux fluorescence | inhibition, % at 10 µM | hit rate 43% among 4,900;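 active means thallium signal inhibited by more than 5 SD of the compound-free buffer control wells, on both duplicate plates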;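 further: 0% = assay buffer control wells without compound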
Kir21 sel: mouse Kir2.1 off-target activity of KCNK9 modulators | shares compounds with KCNK9 inh | inhibition, % at 10 µM | Kir2.1 cells, FluxOR thallium flux fluorescence | hit rate 4% among 4,900;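 active means thallium signal drop more than 5 SD beyond the mean of the no-compound control wells, seen in both duplicate plates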;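 further: signal is fluorescence rise after thallium addition divided by baseline fluorescence; plate controls were assay buffer only for no effect and full block by chlorpromazine control for full effect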
HEK293 Tl ctr: second counter-screen for KCNK9 modulators: effect in non-induced cells; inhibition, % at 10 µM; hit rate 40% among 4,900; shares compounds with KCNK9 inh; non-induced KCNK9-HEK293, FluxOR thallium flux; AID 492997;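 active means thallium signal drop beyond 5 SD of the untreated control mean, on both duplicate plates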;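 further: plate controls were buffer only IC0 wells for no effect and SID17386958 at its maximal inhibitory level for full effect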
* marks the source's active call; other numbers are inactive results; i = inactive; . = no result shown.

SMILES	KCNK9 inh	KCNQ1 pot	hERG protect	KCNK3 inh	KCNQ1 block	Kir21 block	KCNK9 inh conf	Kir21 sel	HEK293 Tl ctr
CCCCCCCCC/C(=N\O)c1ccccn1	-14.9*	i	-7.0	i	7*	-2.19	41.0%*	i	49.5%*
CCOC(=O)C(CCCCOc1cccc(CC)c1)C(=O)OCC	i	i	-12.9	i	i	-2.34	.	.	.
O=C(/C=C/c1ccccc1)NCC(=O)N/N=C/c1cccs1	i	i	-1.1	i	i	1	.	.	.
CCCc1ccc(Oc2cn[nH]c2-c2ccc(O)c(C)c2O)cc1	-9.89*	i	-15.6	i	i	-0.03	55.5%*	i	44.0%*
Cc1cc(-c2ccccc2)nc(N/N=C/c2ccco2)n1	i	i	-14.1	i	i	0.2	.	.	.
Cc1ccc(OCCNC(=O)C(C)SCC(=O)Nc2ccc(F)cc2)cc1 (stereo not drawn)	.	.	.	i	.	.	.	.	.
CC(C)(C)OC(=O)C[C@@H]1C/C=C\C[C@H](CC(=O)N[C@H](CO)Cc2ccccc2)C(=O)N[C@H](C(C)(C)C)COC1=O	.	.	.	i	.	.	.	.	.
c1ccc(C2CC(c3cccs3)=NN2c2ccccc2)cc1 (stereo not drawn)	-8.73*	i	-13.7	i	i	0.22	48.5%*	i	i
COc1ccc(C)cc1NC(=O)/C=C/c1ccc(OC)c(S(=O)(=O)N2CCOCC2)c1	.	.	.	i	.	.	.	.	.
COc1ccccc1OCCOCCOc1c(C)cc(C)cc1Br	i	i	-5.9	i	i	1.61	i	i	i
Cc1ccc(/C=N/Nc2nc(C(C)(C)C)cs2)o1	i	18*	10.5*	i	i	-1.16	i	i	i
CCN(CC)c1c([N+](=O)[O-])c(=O)n(C)c2ccccc12	i	i	-10.0	i	i	-2.15	.	.	.
Cc1cccc2sc(N(CCCN(C)C)C(=O)c3sc4ccccc4c3Cl)nc12	.	.	.	i	.	.	.	.	.
COc1cc(C)ccc1OCc1cc(C(=O)N(C)CCCN2CCOCC2)no1	i	i	-3.4	i	i	2.72	.	.	.
Cc1nc(C)n(CC(O)COc2ccc3ccccc3c2)n1 (stereo not drawn)	i	i	-15.2	i	i	0.67	.	.	.
Cc1ccc(C(=O)NCC(=O)N2CCCCCCC2)cc1C	.	.	.	i	.	.	.	.	.
N=c1c2c(ncn1Cc1ccco1)Oc1ccc3ccccc3c1C2c1ccccc1 (stereo not drawn)	i	i	-14.5	i	i	-1.29	.	.	.
COc1ccccc1NS(=O)(=O)c1ccc2oc(SCc3ccc(F)cc3)nc2c1	i	i	-21.9	i	i	-0.37	.	.	.
COc1ccccc1C(=O)Nc1cc(Cl)ccc1O	i	i	-5.5	i	i	0.24	.	.	.
COc1ccc(-c2csc(NC(=O)CSc3nc(C)cs3)n2)cc1	i	i	-8.1	i	i	-0.96	.	.	.
O=C(CSc1nnc(NC(=O)c2cccc(F)c2)s1)NC1CCCC1	i	i	-13.8	i	i	-0.67	.	.	.
Cc1nn2c(N3CCN(c4ccccn4)CC3)cc(C(C)C)nc2c1-c1ccccc1	-11.7*	i	-6.8	i	i	-0.47	63.0%*	i	38.5%*
Cc1ccc(-n2[nH]c(C)c(C=Nc3cc(C)ccn3)c2=O)cc1	i	i	-1.4	i	i	1.68	.	.	.
COc1ccc(OCC(=O)Nc2ccccc2C(=O)NC2CC2)cc1	.	.	.	i	.	.	.	.	.
O=C(OCc1cc(Cl)cc2c1OCOC2)c1cccnc1Cl	.	.	.	i	.	.	.	.	.
SMILES	KCNK9 inh	KCNQ1 pot	hERG protect	KCNK3 inh	KCNQ1 block	Kir21 block	KCNK9 inh conf	Kir21 sel	HEK293 Tl ctr
CN1CCN(NC(=O)c2cc(-c3ccccn3)nc3ccccc23)CC1	i	i	-3.8	i	i	0.65	.	.	.
Cc1cc(C)nc(SCc2csc(-c3ccccc3)n2)n1	-11.4*	i	-10.1	i	i	-1.57	53.0%*	i	35.0%*
CCOc1ccc(NC(=O)C(C)C(Cc2ccc(C)cc2)C(=O)O)cc1 (stereo not drawn)	i	i	-6.0	i	i	0.7	.	.	.
COc1cc(C)ccc1OCCCOc1ccccc1Cl	i	i	-7.1	i	i	0.01	.	.	.
COC(=O)CC1C(=O)NCCN1Cc1cn(-c2ccc(C)cc2)nc1-c1cccc(C)c1 (stereo not drawn)	i	i	-14.9	i	i	0.63	.	.	.
CCN(CC)CCCN(C(=O)c1ccco1)c1nc(-c2ccc(C)cc2)cs1	i	i	-19.8	i	i	-0.07	.	.	.
CN1C(=O)C2(Nc3ccccc3-c3nc4ccccc4n32)c2ccccc21 (stereo not drawn)	i	i	-5.0	i	i	-0.25	.	.	.
CC1=NN(c2ccccc2)C(=O)/C1=C/c1cccs1	i	i	-8.8	i	i	-0.33	.	.	.
CCC(C(=O)N(C(C)C)C(C)C)c1ccccc1 (stereo not drawn)	.	.	.	i	.	.	.	.	.
COc1cccc(CC(=O)Nc2ccccc2C(=O)N2CCOCC2)c1	i	i	0.1	i	i	0	.	.	.
O=C(O)CN1C(=O)/C(=C\c2ccccc2OCc2ccc(Cl)cc2)SC1=S	i	i	-9.5	i	i	0.8	i	i	i
CSCCC(NS(=O)(=O)c1ccc(Cl)cc1)C(=O)OCc1c(Cl)cccc1Cl (stereo not drawn)	-9.2*	i	-13.8	i	i	-0.52	35.5%*	i	36.0%*
COc1ccc(CN(Cc2cccn2C)S(=O)(=O)c2cccc(C(F)(F)F)c2)cc1	-8.83*	i	-10.2	i	6*	0.85	45.5%*	i	34.5%*
COc1ccc(N2C(=O)/C(=C\c3ccco3)N=C2SCC(=O)NC(C)C)cc1Cl	-11.8*	i	-5.3	i	i	-1.19	77.5%*	i	36.5%*
CCCN1C(=O)c2ccccc2NC1c1ccc(Br)cc1 (stereo not drawn)	i	i	-3.6	i	i	-0.68	.	.	.
O=C(CSc1ccc2ccccc2n1)N1CCC(c2noc3ccc(F)cc23)CC1	-9.02*	i	-9.2	i	i	-0.66	i	i	i
Cc1nn(CC(=O)N2CCCC2)c(=O)c2cc3cc(F)ccc3n12	i	i	-5.8	i	i	-0.18	.	.	.
